Data set [1] has as its system Mus musculus. Briefly: Anticonvulsant activity in Albino mouse at 30 mg/kg, ip after 0.5 hrs by MES assay. The arrangement: dose 30 mg/kg. The data set is classed as functional, organism-based. A digest of the protocol: (§1)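 Mice given compound ip at 30, 100 and 300 mg/kg in 30% polyethylene glycol 400 and 10% water, 0.01 mL/g body weight. Three animals per dose. Maximal electroshock (MES) or pentylenetetrazol (PTZ) seizure tests were run 0.5 and 4 h after dosing, and animals protected were counted.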

For data set [2], the system named is Mus musculus. Briefly: Anticonvulsant activity in Albino mouse at 100 mg/kg, ip after 0.5 hrs by MES assay. In kind it is functional, organism-based. The arrangement: dose 100 mg/kg. The procedure, abridged:
as §1

Data set [3] deals with Mus musculus. Briefly: Neurotoxicity in Albino mouse at 30 mg/kg, ip after 0.5 hrs by RotoRod test. In kind it is toxicity, organism-based. Also on record: dose 30 mg/kg, route intraperitoneal. The conditions noted are these: in vivo. A digest of the protocol:
(§2)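 RotoRod neurotoxicity screen in mice dosed ip at 30, 100 and 300 mg/kg, in vehicle of 30% PEG 400 and 10% water (0.01 mL/g). Three animals per dose, tested 0.5 and 4 h after administration. Affected animals were scored per group.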

Data set [4] deals with Mus musculus. Kind of data set: Neurotoxicity in Albino mouse at 300 mg/kg, ip after 0.5 hrs by RotoRod test. The data set is classed as toxicity, organism-based. The arrangement: dose 300 mg/kg, route intraperitoneal. The conditions noted are these: in vivo. A digest of the protocol:
as §2
In general terms: In the rotarod test animals must keep their balance on a rotating rod.

Data set [5] has as its system Mus musculus. Kind of data set: Neurotoxicity in Albino mouse at 30 mg/kg, ip after 4 hrs by RotoRod test. The data set is classed as toxicity, organism-based. The arrangement: dose 30 mg/kg, route intraperitoneal. As to conditions: in vivo. The procedure, abridged: as §2
The subject of data set [6] is Mus musculus. Kind of data set: Neurotoxicity in Albino mouse at 100 mg/kg, ip after 4 hrs by RotoRod test. In kind it is toxicity, organism-based. Also on record: dose 100 mg/kg, route intraperitoneal. As to conditions: in vivo. The procedure, abridged: as §2
Data set [7] relates to Mus musculus. Kind of data set: Anticonvulsant activity in Albino mouse at 30 mg/kg, ip after 0.5 hrs by PTZ assay. Also on record: dose 30 mg/kg. In kind it is functional, organism-based. A digest of the protocol: as §1
Data set [8] deals with Mus musculus. Briefly: Anticonvulsant activity in Albino mouse at 100 mg/kg, ip after 0.5 hrs by PTZ assay. The arrangement: dose 100 mg/kg. In kind it is functional, organism-based. The procedure, abridged:
as §1

The subject of data set [9] is Mus musculus. Kind of data set: Anticonvulsant activity in Albino mouse at 30 mg/kg, ip after 4 hrs by PTZ assay. Also on record: dose 30 mg/kg. The data set is classed as functional, organism-based. A digest of the protocol:
as §1

Data set [10] relates to Mus musculus. Briefly: Anticonvulsant activity in Albino mouse at 100 mg/kg, ip after 4 hrs by PTZ assay. The data set is classed as functional, organism-based. The arrangement: dose 100 mg/kg. The procedure, abridged:
as §1

Data set [11] concerns Mus musculus. Briefly: Anticonvulsant activity in Albino mouse at 300 mg/kg, ip after 0.5 hrs by MES assay. The data set is classed as functional, organism-based. Also on record: dose 300 mg/kg. A digest of the protocol:
as §1

Data set [12] relates to Mus musculus. Kind of data set: Anticonvulsant activity in Albino mouse at 30 mg/kg, ip after 4 hrs by MES assay. The arrangement: dose 30 mg/kg. In kind it is functional, organism-based. The procedure, abridged:
as §1

Data set [13] has as its system Mus musculus. Kind of data set: Neurotoxicity in Albino mouse at 100 mg/kg, ip after 0.5 hrs by RotoRod test. Also on record: dose 100 mg/kg, route intraperitoneal. The data set is classed as toxicity, organism-based. As to conditions: in vivo. A digest of the protocol: as §2
Data set [14] deals with Mus musculus. Briefly: Neurotoxicity in Albino mouse at 300 mg/kg, ip after 4 hrs by RotoRod test. In kind it is toxicity, organism-based. The arrangement: dose 300 mg/kg, route intraperitoneal. The conditions noted are these: in vivo. The procedure, abridged:
as §2

Data set [15] has as its system Mus musculus. Briefly: Anticonvulsant activity in Albino mouse at 300 mg/kg, ip after 0.5 hrs by PTZ assay. The data set is classed as functional, organism-based. The arrangement: dose 300 mg/kg. The procedure, abridged: as §1
Data set [16] relates to Mus musculus. Briefly: Anticonvulsant activity in Albino mouse at 300 mg/kg, ip after 4 hrs by PTZ assay. Also on record: dose 300 mg/kg. In kind it is functional, organism-based. A digest of the protocol: as §1
Data set [17] has as its system Mus musculus. Kind of data set: Anticonvulsant activity in Albino mouse at 100 mg/kg, ip after 4 hrs by MES assay. In kind it is functional, organism-based. The arrangement: dose 100 mg/kg. The procedure, abridged: as §1
For data set [18], the system named is Mus musculus. Kind of data set: Anticonvulsant activity in Albino mouse at 300 mg/kg, ip after 4 hrs by MES assay. The data set is classed as functional, organism-based. The arrangement: dose 300 mg/kg. The procedure, abridged: as §1

Structures are written as SMILES. Activity calls are given as the source filed them. No cut-off for these calls is given here.

With `CCCCNS(N)(=O)=O`, the result in the data set on Mus musculus [1], in the data set with Mus musculus [2], in the data set with Mus musculus [7], in the data set on Mus musculus [8], with Mus musculus [9] and in the data set on Mus musculus [10] was inactive. Besides, the Activity entry with Mus musculus [3] is on record as “Non-toxic”; with Mus musculus [4], “Toxic”; in the data set on Mus musculus [5], “Non-toxic”; with Mus musculus [6], “Non-toxic”.
Consider `CCCCNS(=O)(=O)NC(=O)OC(C)(C)C`, for which the result in the data set on Mus musculus [2] and with Mus musculus [11] was Active. Further, the outcome in the data set with Mus musculus [12], in the data set with Mus musculus [7], with Mus musculus [8], with Mus musculus [15], in the data set on Mus musculus [9] and with Mus musculus [10] was inactive. Further, the result in the data set with Mus musculus [16] was inactive. Further, the Activity result with Mus musculus [3], with Mus musculus [13], in the data set with Mus musculus [4], in the data set on Mus musculus [5], in the data set with Mus musculus [6] and in the data set with Mus musculus [14] was “Non-toxic” each time.
Take `CCCCN(CCCC)S(N)(=O)=O`: the outcome in the data set with Mus musculus [1], with Mus musculus [12], with Mus musculus [17], with Mus musculus [7], in the data set on Mus musculus [9] and in the data set with Mus musculus [10] was inactive. Also, the Activity entry in the data set with Mus musculus [3] is listed as “Non-toxic”; with Mus musculus [13], “Non-toxic”; with Mus musculus [4], “Toxic”; in the data set on Mus musculus [5] it was “Non-toxic”; with Mus musculus [6], “Non-toxic”; in the data set with Mus musculus [14], “Toxic”.
Consider `CCCCN(CCCC)S(=O)(=O)NC(=O)OC(C)(C)C`, for which the outcome with Mus musculus [1], in the data set with Mus musculus [17], in the data set with Mus musculus [7], with Mus musculus [8], in the data set with Mus musculus [15] and with Mus musculus [9] was inactive. For the same compound, the outcome with Mus musculus [10] and in the data set with Mus musculus [16] was inactive. In addition, the Activity entry in the data set with Mus musculus [3], in the data set on Mus musculus [13], in the data set on Mus musculus [4], in the data set with Mus musculus [5], with Mus musculus [6] and with Mus musculus [14] was “Non-toxic” in each case.
Take `CCCNS(=O)(=O)NCCC`: the outcome in the data set with Mus musculus [1], with Mus musculus [2], in the data set on Mus musculus [12], in the data set on Mus musculus [17], in the data set on Mus musculus [18] and in the data set with Mus musculus [7] was inactive. The result in the data set with Mus musculus [10] and in the data set with Mus musculus [16] was inactive. Moreover, the result in the data set on Mus musculus [11] and with Mus musculus [15] was Active. Moreover, the Activity entry in the data set on Mus musculus [3], in the data set with Mus musculus [13], in the data set with Mus musculus [5], with Mus musculus [6] and in the data set on Mus musculus [14] was “Non-toxic” throughout.
In the case of `CCCN(CCC)S(N)(=O)=O`, the outcome in the data set on Mus musculus [1], with Mus musculus [12], in the data set on Mus musculus [7] and with Mus musculus [9] was inactive. Moreover, the Activity entry in the data set with Mus musculus [3], in the data set on Mus musculus [13], with Mus musculus [5] and in the data set with Mus musculus [6] was “Toxic” in each case.
For the compound `CCCN(CCC)S(=O)(=O)NC(=O)OC(C)(C)C`, the result in the data set on Mus musculus [1], with Mus musculus [2], in the data set with Mus musculus [12], in the data set on Mus musculus [17], with Mus musculus [18] and in the data set with Mus musculus [7] was inactive. Further, the outcome in the data set with Mus musculus [8], with Mus musculus [15], in the data set on Mus musculus [9], in the data set on Mus musculus [10] and in the data set with Mus musculus [16] was inactive. Moreover, the Activity result in the data set with Mus musculus [3], in the data set with Mus musculus [13], in the data set on Mus musculus [4], in the data set on Mus musculus [5], in the data set on Mus musculus [6] and in the data set with Mus musculus [14] was “Non-toxic” each time.
Take `CCCCN(CCCC)S(=O)(=O)N(CCCC)CCCC`: the result in the data set on Mus musculus [1], in the data set with Mus musculus [2], with Mus musculus [11], in the data set on Mus musculus [12], with Mus musculus [17] and with Mus musculus [18] was inactive. Further, the outcome in the data set with Mus musculus [7], in the data set on Mus musculus [8], in the data set with Mus musculus [15], in the data set on Mus musculus [10] and in the data set with Mus musculus [16] was inactive. Also, the Activity result with Mus musculus [3], in the data set on Mus musculus [13], with Mus musculus [4], with Mus musculus [5], with Mus musculus [6] and in the data set with Mus musculus [14] was “Non-toxic” in each case.
For the compound `CC(C)(C)OC(=O)NS(=O)(=O)NCc1ccccc1`, the result in the data set on Mus musculus [1], in the data set with Mus musculus [2], in the data set on Mus musculus [11], in the data set with Mus musculus [12], with Mus musculus [17] and with Mus musculus [18] was inactive. Besides, the result with Mus musculus [7], in the data set on Mus musculus [8], in the data set with Mus musculus [15], with Mus musculus [9], in the data set with Mus musculus [10] and in the data set on Mus musculus [16] was inactive. Moreover, the Activity result with Mus musculus [3], in the data set on Mus musculus [13], in the data set with Mus musculus [4], with Mus musculus [5], in the data set on Mus musculus [6] and in the data set with Mus musculus [14] was “Non-toxic” each time.
`O=S(=O)(NC1CC1)NC1CC1`: the outcome in the data set with Mus musculus [1], with Mus musculus [2], in the data set with Mus musculus [11], in the data set on Mus musculus [12], with Mus musculus [17] and in the data set with Mus musculus [18] was inactive. Also, the result with Mus musculus [7], with Mus musculus [8], in the data set with Mus musculus [15], in the data set with Mus musculus [9], with Mus musculus [10] and with Mus musculus [16] was inactive. Besides, the Activity entry in the data set on Mus musculus [3], in the data set on Mus musculus [13], in the data set with Mus musculus [4], in the data set with Mus musculus [5], with Mus musculus [6] and in the data set on Mus musculus [14] was “Non-toxic” in each case.
Regarding `O=S(=O)(N1CCOCC1)N1CCOCC1`, the outcome in the data set with Mus musculus [1], with Mus musculus [2], with Mus musculus [12], in the data set on Mus musculus [17], with Mus musculus [7] and with Mus musculus [8] was inactive. In addition, the outcome in the data set on Mus musculus [9] and in the data set on Mus musculus [10] was inactive. Also, the Activity entry in the data set on Mus musculus [3], in the data set with Mus musculus [13], in the data set on Mus musculus [5] and with Mus musculus [6] was “Non-toxic” throughout.
Regarding `CCCN(CCC)S(=O)(=O)N(CCC)CCC`, the result in the data set with Mus musculus [1], in the data set on Mus musculus [2], with Mus musculus [11], in the data set on Mus musculus [12], with Mus musculus [17] and in the data set with Mus musculus [18] was inactive. The result in the data set on Mus musculus [7], in the data set on Mus musculus [8], in the data set with Mus musculus [15], in the data set with Mus musculus [9], in the data set with Mus musculus [10] and with Mus musculus [16] was inactive. The Activity entry in the data set on Mus musculus [3], in the data set with Mus musculus [13], with Mus musculus [4], with Mus musculus [5], in the data set on Mus musculus [6] and in the data set with Mus musculus [14] was “Non-toxic” throughout.

The values are drawn from ChEMBL document CHEMBL1143719, “Design, synthesis, and anticonvulsant activity of some sulfamides” (Bioorg Med Chem, 2007).
